Assay results gathered from unrelated publications.
Lines come from different studies, so protocols differ.
Effect on: enzyme activity
Mode: inhibitor
NUAK1: NUAK family SNF1-like kinase 1 (NUAK1, Homo sapiens, UniProt O60285)
Rock2: Rho-associated protein kinase 2 (Rock2, Rattus norvegicus, UniProt Q62868)
DYRK1B: Dual specificity tyrosine-phosphorylation-regulated kinase 1B (DYRK1B, Homo sapiens, UniProt Q9Y463)

Structure (SMILES)	target	technique	concentration	remaining activity [%]
Cc1ccc(C(=O)Nc2ccc(CN3CCN(C)CC3)c(C(F)(F)F)c2)cc1C#Cc1cnc2cccnn12	Mitogen-activated protein kinase kinase kinase 15 (MAP3K15, Homo sapiens, UniProt Q6ZN16)		23.5 nM	67
Cc1nn(CC(F)(F)F)cc1Nc1ncc(C2CC2)c(NCCCNC(=O)C2CCC2)n1	NUAK1	radiometric	1 µM	82
Cc1cnc(NC2CCOCC2)nc1-n1cnc(C(=O)NC(CN)c2cc(F)cc(Cl)c2)c1 (stereo not drawn)	Rock2	radiometric	1 µM	25
O=C(O)c1ccc2c(c1)nc(NCCc1cccc(Cl)c1)c1ccncc12	DYRK1B	radiometric	1 µM	112
O=C(NCCCNc1nc(Nc2cccc(NC(=O)N3CCCC3)c2)ncc1Br)C1CCC1	Inhibitor of nuclear factor kappa-B kinase subunit epsilon (IKBKE, Homo sapiens, UniProt Q14164)	radiometric	1 µM	-2
COc1cccc(CCNc2nc3cc(C(=O)O)ccc3c3cncnc23)c1	Dual specificity tyrosine-phosphorylation-regulated kinase 3 (DYRK3, Homo sapiens, UniProt O43781)	radiometric	1 µM	28
Cc1nn(CC(F)(F)F)cc1Nc1ncc(C2CC2)c(NCc2ccc(S(N)(=O)=O)cc2)n1	NUAK1	radiometric	1 µM	97
COc1cccc(Nc2nc3cc(C(=O)O)ccc3c3cnccc23)c1	DYRK1B	radiometric	1 µM	35
CCCOc1ccc(OC)c(F)c1C(=O)c1ccc(C(=O)N[C@@H]2CNC[C@H]2NC(=O)c2ccc3[nH]ncc3c2)cc1	Rock2		10 µM	-1
